# Experimental data from ChEMBL document CHEMBL4043093, “2-Oxo-3, 4-dihydropyrimido[4, 5-d]pyrimidinyl derivatives as new irreversible pan fibroblast growth factor receptor (FGFR) inhibitors” (Eur J Med Chem, 2017).
# Legend:
# [1] = target: Bone morphogenetic protein receptor type-2 (Homo sapiens) (UniProt Q13873); experiment: Inhibition of wild-type human partial length BMPR2 (R179 to Q526 residues) expressed in HEK293 cells assessed as residual activity at 1000 nM after 30 mins by Kinomescan method relative to control; type: cell-based
# [2] = target: Serine/threonine-protein kinase MRCK gamma (Homo sapiens) (UniProt Q6DT37); experiment: Inhibition of wild-type human partial length DMPK2 (S46 to S408 residues) expressed in Escherichia coli BL21 assessed as residual activity at 1000 nM after 30 mins by Kinomescan method relative to control
# Serine/threonine-protein kinase MRCK gamma (Homo sapiens), sequence (Q6DT37 whole entry, the tested form may be a part): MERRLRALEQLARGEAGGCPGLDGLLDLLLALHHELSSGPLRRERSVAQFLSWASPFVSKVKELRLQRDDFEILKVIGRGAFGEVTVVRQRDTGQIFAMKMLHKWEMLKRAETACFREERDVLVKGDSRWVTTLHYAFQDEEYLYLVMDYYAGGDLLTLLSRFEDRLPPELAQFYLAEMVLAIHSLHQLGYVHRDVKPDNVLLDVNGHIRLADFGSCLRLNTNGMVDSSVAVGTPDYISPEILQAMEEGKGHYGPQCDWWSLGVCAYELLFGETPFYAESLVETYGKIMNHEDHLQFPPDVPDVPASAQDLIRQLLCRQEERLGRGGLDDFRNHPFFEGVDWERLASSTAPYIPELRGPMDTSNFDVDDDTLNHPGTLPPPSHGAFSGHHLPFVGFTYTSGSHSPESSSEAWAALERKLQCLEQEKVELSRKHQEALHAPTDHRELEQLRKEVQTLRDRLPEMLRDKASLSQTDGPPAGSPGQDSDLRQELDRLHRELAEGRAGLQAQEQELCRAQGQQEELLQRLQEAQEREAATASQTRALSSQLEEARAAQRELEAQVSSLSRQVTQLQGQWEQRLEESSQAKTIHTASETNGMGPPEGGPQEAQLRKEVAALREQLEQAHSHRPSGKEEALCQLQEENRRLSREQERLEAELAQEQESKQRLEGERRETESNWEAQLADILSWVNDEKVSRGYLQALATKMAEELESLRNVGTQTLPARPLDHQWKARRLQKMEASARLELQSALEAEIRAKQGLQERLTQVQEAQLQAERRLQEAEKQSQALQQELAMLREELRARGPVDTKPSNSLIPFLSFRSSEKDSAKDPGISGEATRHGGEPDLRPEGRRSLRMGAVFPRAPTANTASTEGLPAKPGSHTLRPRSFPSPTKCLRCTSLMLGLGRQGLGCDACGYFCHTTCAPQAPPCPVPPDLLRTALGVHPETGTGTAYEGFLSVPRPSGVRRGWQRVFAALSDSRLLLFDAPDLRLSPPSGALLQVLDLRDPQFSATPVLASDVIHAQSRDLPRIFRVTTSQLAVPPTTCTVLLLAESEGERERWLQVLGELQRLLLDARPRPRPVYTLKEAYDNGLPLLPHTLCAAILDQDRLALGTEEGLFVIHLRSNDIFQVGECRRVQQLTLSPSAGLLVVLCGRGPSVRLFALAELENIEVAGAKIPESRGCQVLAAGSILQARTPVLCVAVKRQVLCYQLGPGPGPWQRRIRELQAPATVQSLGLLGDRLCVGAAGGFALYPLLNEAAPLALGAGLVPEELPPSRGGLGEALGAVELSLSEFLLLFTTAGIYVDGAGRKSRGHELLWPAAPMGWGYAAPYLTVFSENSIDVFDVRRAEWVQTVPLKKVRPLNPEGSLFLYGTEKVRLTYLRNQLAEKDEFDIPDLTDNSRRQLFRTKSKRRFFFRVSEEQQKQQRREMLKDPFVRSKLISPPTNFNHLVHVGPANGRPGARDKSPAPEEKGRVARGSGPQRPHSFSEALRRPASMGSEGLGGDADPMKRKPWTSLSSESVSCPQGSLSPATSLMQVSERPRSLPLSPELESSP
# [3] = target: Tyrosine-protein kinase Fer (Homo sapiens) (UniProt P16591); experiment: Inhibition of wild-type human partial length FER (S542 to T822 residues) expressed in Escherichia coli BL21 assessed as residual activity at 1000 nM after 30 mins by Kinomescan method relative to control
# [4] = target: Receptor-interacting serine/threonine-protein kinase 1 (Homo sapiens) (UniProt Q13546); experiment: Inhibition of wild-type human partial length RIPK1 (M1 to K305 residues) expressed in Escherichia coli BL21 assessed as residual activity at 1000 nM after 30 mins by Kinomescan method relative to control
# [5] = tested on: Tyrosine-protein kinase ABL1 (Homo sapiens), P00519 [F317L]; experiment: Inhibition of human non-phosphorylated ABL1 F317L mutant (S229 to K512 residues) expressed in HEK293 cells assessed as residual activity at 1000 nM after 30 mins by Kinomescan method relative to control; type: cell-based
# Summary of the method: (§1)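 KINOMEscan binding panel of 456 kinases, with the test compound at a single concentration of 1 µM. Read-out is Percent Control.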
# [6] = tested on: Phosphatidylinositol 4,5-bisphosphate 3-kinase catalytic subunit alpha isoform (Homo sapiens), P42336 [Q546K]; experiment: Inhibition of human partial length PIK3CA Q546K mutant (R108 to N1068 residues) expressed in HEK293 cells assessed as residual activity at 1000 nM after 30 mins by Kinomescan method relative to control; type: cell-based
# Phosphatidylinositol 4,5-bisphosphate 3-kinase catalytic subunit alpha isoform (Homo sapiens), P42336 [Q546K], sequence (P42336 whole entry Q546K, the tested form may be a part, canonical isoform): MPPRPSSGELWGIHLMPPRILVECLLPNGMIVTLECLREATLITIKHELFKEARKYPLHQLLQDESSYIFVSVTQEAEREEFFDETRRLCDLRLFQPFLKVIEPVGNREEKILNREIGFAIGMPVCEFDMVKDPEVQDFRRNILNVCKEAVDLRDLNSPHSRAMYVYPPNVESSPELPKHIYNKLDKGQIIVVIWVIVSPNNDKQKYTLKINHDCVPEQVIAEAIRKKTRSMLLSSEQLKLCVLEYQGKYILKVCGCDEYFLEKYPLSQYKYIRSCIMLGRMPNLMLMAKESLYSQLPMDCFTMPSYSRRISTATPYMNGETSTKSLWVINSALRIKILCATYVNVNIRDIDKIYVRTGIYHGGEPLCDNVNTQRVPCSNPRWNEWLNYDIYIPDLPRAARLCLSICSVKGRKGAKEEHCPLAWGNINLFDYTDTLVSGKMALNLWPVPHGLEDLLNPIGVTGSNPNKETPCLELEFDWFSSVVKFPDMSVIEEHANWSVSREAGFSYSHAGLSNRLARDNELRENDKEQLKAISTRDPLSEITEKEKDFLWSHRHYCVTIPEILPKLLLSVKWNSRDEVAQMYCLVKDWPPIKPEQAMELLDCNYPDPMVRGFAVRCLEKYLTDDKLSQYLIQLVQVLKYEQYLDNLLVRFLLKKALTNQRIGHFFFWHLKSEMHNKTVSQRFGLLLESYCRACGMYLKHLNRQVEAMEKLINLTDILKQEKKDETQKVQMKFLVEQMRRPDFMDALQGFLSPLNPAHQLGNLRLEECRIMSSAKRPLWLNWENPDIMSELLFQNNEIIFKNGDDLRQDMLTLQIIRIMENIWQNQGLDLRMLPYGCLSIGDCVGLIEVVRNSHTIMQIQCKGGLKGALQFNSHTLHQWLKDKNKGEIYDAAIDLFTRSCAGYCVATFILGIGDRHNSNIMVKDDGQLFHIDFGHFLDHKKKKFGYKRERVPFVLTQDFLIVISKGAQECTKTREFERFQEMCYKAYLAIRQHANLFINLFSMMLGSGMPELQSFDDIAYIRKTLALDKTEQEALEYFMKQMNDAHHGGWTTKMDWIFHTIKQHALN
# Summary of the method: (§2)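 Single-point screen at a fixed 1 µM, run within a 456-kinase DiscoveRx KINOMEscan panel. Each kinase's read-out is Percent Control, i.e. signal relative to a control without compound. Hits were scored by a Percent Control < 35 cut-off, and an S(35) selectivity score was calculated across the non-mutant kinases.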
# [7] = target: Phosphatidylinositol 4,5-bisphosphate 3-kinase catalytic subunit beta isoform (Homo sapiens) (UniProt P42338); experiment: Inhibition of wild-type human partial length PIK3CB (P118 to S1070 residues) expressed in HEK293 cells assessed as residual activity at 1000 nM after 30 mins by Kinomescan method relative to control; type: cell-based
# Phosphatidylinositol 4,5-bisphosphate 3-kinase catalytic subunit beta isoform (Homo sapiens), sequence (P42338 whole entry, looked up, the tested form may be a part, canonical isoform): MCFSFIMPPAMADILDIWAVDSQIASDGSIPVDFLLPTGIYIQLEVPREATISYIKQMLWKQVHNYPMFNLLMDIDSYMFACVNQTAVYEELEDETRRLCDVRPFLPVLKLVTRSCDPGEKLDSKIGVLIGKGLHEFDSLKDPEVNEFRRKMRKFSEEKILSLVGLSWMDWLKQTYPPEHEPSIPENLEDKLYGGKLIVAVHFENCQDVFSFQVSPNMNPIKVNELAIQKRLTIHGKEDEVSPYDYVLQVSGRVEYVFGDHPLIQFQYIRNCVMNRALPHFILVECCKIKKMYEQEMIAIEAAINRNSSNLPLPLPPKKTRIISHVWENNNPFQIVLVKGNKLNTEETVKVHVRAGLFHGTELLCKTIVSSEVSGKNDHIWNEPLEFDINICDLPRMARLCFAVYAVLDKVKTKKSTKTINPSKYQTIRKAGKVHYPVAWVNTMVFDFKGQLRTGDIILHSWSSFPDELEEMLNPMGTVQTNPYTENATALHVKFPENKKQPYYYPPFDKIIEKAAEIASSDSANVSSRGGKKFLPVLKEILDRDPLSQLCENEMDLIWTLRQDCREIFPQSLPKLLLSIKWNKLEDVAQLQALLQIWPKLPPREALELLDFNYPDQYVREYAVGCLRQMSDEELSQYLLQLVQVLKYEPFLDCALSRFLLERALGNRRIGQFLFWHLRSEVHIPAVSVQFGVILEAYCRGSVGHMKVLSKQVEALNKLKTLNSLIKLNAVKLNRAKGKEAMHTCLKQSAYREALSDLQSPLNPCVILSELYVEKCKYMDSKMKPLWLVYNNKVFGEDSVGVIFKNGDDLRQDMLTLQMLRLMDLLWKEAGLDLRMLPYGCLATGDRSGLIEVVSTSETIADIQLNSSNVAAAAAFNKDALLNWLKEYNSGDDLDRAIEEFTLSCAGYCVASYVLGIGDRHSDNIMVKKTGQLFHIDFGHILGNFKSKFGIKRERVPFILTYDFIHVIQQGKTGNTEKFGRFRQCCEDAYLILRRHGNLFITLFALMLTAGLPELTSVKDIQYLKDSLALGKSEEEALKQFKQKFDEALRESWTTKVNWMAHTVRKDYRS
# [8] = target: Mitotic checkpoint serine/threonine-protein kinase BUB1 (Homo sapiens) (UniProt O43683); experiment: Inhibition of wild-type human partial length BUB1 (Q724 to K1085 residues) expressed in HEK293 cells assessed as residual activity at 1000 nM after 30 mins by Kinomescan method relative to control; type: cell-based
# Mitotic checkpoint serine/threonine-protein kinase BUB1 (Homo sapiens), sequence (O43683 whole entry, looked up, the tested form may be a part): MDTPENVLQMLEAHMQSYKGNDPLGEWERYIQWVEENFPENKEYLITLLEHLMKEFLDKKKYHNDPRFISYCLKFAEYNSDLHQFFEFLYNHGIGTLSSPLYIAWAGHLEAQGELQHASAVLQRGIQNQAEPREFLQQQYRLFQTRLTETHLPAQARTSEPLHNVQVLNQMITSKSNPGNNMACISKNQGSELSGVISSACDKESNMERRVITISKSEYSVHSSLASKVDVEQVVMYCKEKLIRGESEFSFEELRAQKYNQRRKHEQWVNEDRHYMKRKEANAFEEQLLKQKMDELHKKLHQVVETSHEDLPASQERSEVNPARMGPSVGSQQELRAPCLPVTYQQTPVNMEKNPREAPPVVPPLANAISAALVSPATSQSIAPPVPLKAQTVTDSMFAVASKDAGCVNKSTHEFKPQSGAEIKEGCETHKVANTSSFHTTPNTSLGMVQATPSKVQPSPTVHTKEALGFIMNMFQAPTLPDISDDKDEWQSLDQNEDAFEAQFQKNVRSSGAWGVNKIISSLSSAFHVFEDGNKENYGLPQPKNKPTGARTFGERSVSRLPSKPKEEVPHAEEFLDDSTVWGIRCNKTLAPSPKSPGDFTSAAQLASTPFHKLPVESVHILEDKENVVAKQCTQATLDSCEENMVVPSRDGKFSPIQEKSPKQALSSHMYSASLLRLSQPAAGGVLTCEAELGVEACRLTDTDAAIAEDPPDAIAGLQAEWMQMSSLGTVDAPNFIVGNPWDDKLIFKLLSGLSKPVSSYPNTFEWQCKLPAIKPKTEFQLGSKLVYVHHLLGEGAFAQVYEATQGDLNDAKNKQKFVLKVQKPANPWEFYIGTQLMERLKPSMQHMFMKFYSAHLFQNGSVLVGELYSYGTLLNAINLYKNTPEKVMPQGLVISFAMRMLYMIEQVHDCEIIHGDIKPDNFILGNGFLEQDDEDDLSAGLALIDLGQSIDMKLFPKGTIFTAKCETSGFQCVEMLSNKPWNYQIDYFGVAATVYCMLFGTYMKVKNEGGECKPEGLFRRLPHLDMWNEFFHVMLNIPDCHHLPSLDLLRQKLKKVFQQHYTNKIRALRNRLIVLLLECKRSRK
# [9] = tested on: Receptor-type tyrosine-protein kinase FLT3 (Homo sapiens), P36888 [R834Q]; experiment: Inhibition of human partial length FLT3 R834Q mutant (V592 to Y969 residues) expressed in HEK293 cells assessed as residual activity at 1000 nM after 30 mins by Kinomescan method relative to control; type: cell-based; summary of the method: as §1
# [10] = target: Mitogen-activated protein kinase kinase kinase 7 (Homo sapiens) (UniProt O43318); experiment: Inhibition of wild-type human partial length TAK1 (M1 to Q303 residues) expressed in HEK293 cells assessed as residual activity at 1000 nM after 30 mins by Kinomescan method relative to control; type: cell-based
# Plasmodium falciparum = experiment: Inhibition of wild-type Plasmodium falciparum full length CDPK1 (M1 to S524 residues) expressed in HEK293 cells assessed as residual activity at 1000 nM after 30 mins by Kinomescan method relative to control; type: cell-based; summary of the method: as §2
# [11] = target: Tyrosine-protein kinase ABL2 (Homo sapiens) (UniProt P42684); experiment: Inhibition of wild-type human ABL2 (A248 to G542 residues) expressed in Escherichia coli BL21 assessed as residual activity at 1000 nM after 30 mins by Kinomescan method relative to control; summary of the method: as §2
# [12] = target: Protein kinase C epsilon type (Homo sapiens) (UniProt Q02156); experiment: Inhibition of wild-type human partial length PRKCE (A378 to P737 residues) expressed in HEK293 cells assessed as residual activity at 1000 nM after 30 mins by Kinomescan method relative to control; type: cell-based
# [13] = target: TRAF2 and NCK-interacting protein kinase (Homo sapiens) (UniProt Q9UKE5); experiment: Inhibition of wild-type human partial length TNIK (D4 to K311 residues) expressed in Escherichia coli BL21 assessed as residual activity at 1000 nM after 30 mins by Kinomescan method relative to control
# [14] = target: Serine/threonine-protein kinase WNK1 (Homo sapiens) (UniProt Q9H4A3); experiment: Inhibition of wild-type human partial length WNK1 (Q194 to A490 residues) expressed in HEK293 cells assessed as residual activity at 1000 nM after 30 mins by Kinomescan method relative to control; type: cell-based
# [15] = target: Serine/threonine-protein kinase MRCK beta (Homo sapiens) (UniProt Q9Y5S2); experiment: Inhibition of wild-type human partial length MRCKB (L56 to S417 residues) expressed in Escherichia coli BL21 assessed as residual activity at 1000 nM after 30 mins by Kinomescan method relative to control
# [16] = target: Serine/threonine-protein kinase RIO2 (Homo sapiens) (UniProt Q9BVS4); experiment: Inhibition of wild-type human partial length RIOK2 (M1 to D313 residues) expressed in HEK293 cells assessed as residual activity at 1000 nM after 30 mins by Kinomescan method relative to control; type: cell-based
# [17] = target: Proto-oncogene tyrosine-protein kinase receptor Ret (Homo sapiens) (UniProt P07949); experiment: Inhibition of wild-type human partial length RET (E713 to D1014 residues) expressed in Escherichia coli BL21 assessed as residual activity at 1000 nM after 30 mins by Kinomescan method relative to control
# [18] = target: Casein kinase I isoform gamma-2 (Homo sapiens) (UniProt P78368); experiment: Inhibition of wild-type human full length CSNK1G2 (M1 to K415 residues) expressed in Escherichia coli BL21 assessed as residual activity at 1000 nM after 30 mins by Kinomescan method relative to control; summary of the method: as §2
# [19] = target: Receptor tyrosine-protein kinase erbB-4 (Homo sapiens) (UniProt Q15303); experiment: Inhibition of wild-type human partial length ERBB4 (L690 to K994 residues) expressed in Escherichia coli BL21 assessed as residual activity at 1000 nM after 30 mins by Kinomescan method relative to control
# [20] = target: Serine/threonine-protein kinase RIO1 (Homo sapiens) (UniProt Q9BRS2); experiment: Inhibition of wild-type human full length RIOK1 (M1 to K568 residues) expressed in Escherichia coli BL21 assessed as residual activity at 1000 nM after 30 mins by Kinomescan method relative to control
smiles,measurement,setting,value
COc1cc(OC)c(Cl)c(N2Cc3cnc(Nc4ccc(F)cc4)nc3N(C3CCN(C(=O)/C=C/CN(C)C)CC3)C2=O)c1Cl,Activity,[1],96%
same,Activity,[2],100%
same,Activity,[3],67%
same,Activity,[4],100%
same,Activity,[5],96%
same,Activity,[6],98%
same,Activity,[7],100%
same,Activity,[8],100%
same,Activity,[9],96%
same,Activity,[10],100%
same,Activity,Plasmodium falciparum,100%
same,Activity,[11],26%
same,Activity,[12],89%
same,Activity,[13],94%
same,Activity,[14],59%
same,Activity,[15],100%
same,Activity,[16],100%
same,Activity,[17],8.1%
same,Activity,[18],100%
same,Activity,[19],98%
same,Activity,[20],99%
